CAL PDZ FP-1: untagged CAL PDZ binding inhibitors, primary screen, biochemical, fluorescence polarization, HTS | inhibition, % at 24.9 µM | purified CAL PDZ, TMR-peptide fluorescence polarization, 1 h | 300,000 tested, 0.92% active | Golgi-associated PDZ and coiled-coil motif-containing protein (Homo sapiens), Q9HD26;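 active = mean inhibition of at least 30% with at least half of replicates also reaching 30%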;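 note: 0% = DMSO neutral control and 100% = excess unlabeled competitor peptide PRC23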
CaV13 FRET inh: Disruptors of the CACNA1D IQ motif to Ca2+-dependent inactivation inhibitor domain association, primary screening, Förster resonance energy transfer in intact living …. HEK cells, CFP/YFP FRET ICDI-IQ, plate reader, 10 min; percent FRET-ratio fall versus neutral wells. inhibition, % at 12.3 µM. 340,000 tested, 0.098% active. AID 743397;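 active = mean replicate inhibition of at least 30% and at least 1% of replicates passing that level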;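 note: 0% = median of the neutral control wells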
CAL PDZ FP-2: CAL PDZ peptide-binding inhibitors, primary screen, biochemical, fluorescence polarization, Cer-tagged CAL PDZ, HTS; Golgi-associated PDZ and coiled-coil motif-containing protein (Homo sapiens), Q9HD26; purified CAL PDZ, TMR-peptide fluorescence polarization, 1 h; inhibition, % at 20 µM; 330,000 tested, 0.02% active;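 active = highest replicate inhibition of at least 40%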;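 note: plate controls were DMSO neutral control wells for no effect and unlabeled competitor peptide control wells for full effect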
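Assay system – tagged CAL PDZ protein CerCALP, purified · Timing – 1 h at RT · Compound – single point, 20 µM · Measured by – fluorescence polarization from S- and P-plane intensities, G-factor corrected · Evaluation – inhibition from polarization loss · Probe or stimulus – TMR reporter peptide T*-PRC34 · Buffer or medium – pH 7.4 phosphate-saline buffer, reducing agent, detergent, IgG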
ARNT-TACC3 inh: disruptors of ARNT/TACC3 protein interaction, primary screen, biochemical, AlphaScreen, single concentration | AlphaScreen His-ARNT PAS-B/GST-TACC3 binding, luminescence; TACC3 fragment carries E629A point mutation | inhibition, % at 9.99 µM | 390,000 tested, 0.66% active;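 active = mean inhibition of replicates at least 50% and at least half of replicates each reaching 50%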;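 note: 0% = complete ARNT plus TACC3 wells and 100% = ARNT alone without TACC3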
ARNT Alpha ctr-1: AlphaScreen signal interference compounds, dose response, artefact control for ARNT-TACC3 interaction inhibitor project, biochemical, luminescence, cherry-pick | shares compounds with ARNT-TACC3 inh | His-ARNT PASB-GST AlphaScreen artifact counter-screen | AC50, µM (titrated, usually from 68 µM), without a hit: top-dose activity change, negative = signal decrease | 1,200 tested, 50% active | AID 651705, 2012;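 active = every separate test run was called active for a drop in luminescence, with AC50 within twice the top valid dose, actives reach about 71 µM in these data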
ARNT Alpha ctr-2: AlphaScreen signal interference by compounds, dose response, artefact control for ARNT/TACC3 disruptor project, biochemical, dual-tagged ARNT, dry powder; 45 tested, 70% active; shares compounds with ARNT-TACC3 inh; AC50, µM; Dual-tagged His-ARNT PASB-GST AlphaScreen artifact counter-screen;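 active = luminescence drop, with half-maximal potency fitted within twice the sample's top valid dose, cut at about 70 µM in these data; inactive = the rest, including signal moving the wrong way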
* = called active by the depositor; i = inactive; x = no result given; [ ] = another dose, or the depositor's remark. A selection: hits, their analogues and other compounds. The true share with any hit is near 1.2%.

SMILES	CAL PDZ FP-1	CaV13 FRET inh	CAL PDZ FP-2	ARNT-TACC3 inh	ARNT Alpha ctr-1	others
CCC(=O)NC(c1ccc(C)cc1)c1cc([N+](=O)[O-])c2cccnc2c1O (stereo not drawn)	-6	-3	0	58*	11µM*
CC(=O)Nc1cc2c(ccc3ccccc32)oc1=O	8	-4	-1	x	x
COc1cc(NC(=S)N2CCN(CCO)CC2)c(OC)cc1Cl	5	-9	-3	x	x
COc1ccc(S(=O)(=O)N[C@@H]2C=C[C@@H](CC(=O)NCCc3ccncc3)O[C@H]2CO)cc1	x	x	x	11	x
c1ccc(-c2nnc(-c3ccccn3)nc2NCc2ccccn2)cc1	x	x	x	x	0.7µM*
O=C(COc1ccc(Cl)cc1)Nc1nnc(-c2ccco2)o1	46*	-6	-1	25*	-31%
Cc1[nH][nH]c(=O)c1C(c1ccc(-c2cccc(C(=O)O)c2)o1)c1c(C)[nH][nH]c1=O	3	-6	0	10	x
COc1ccc2[nH]cc(CCNS(=O)(=O)c3ccc(NC(C)=O)cc3)c2c1	2	12	0	4	x
Cc1noc(C)c1S(=O)(=O)N(CC(=O)N1CCCC1)c1ccc(C(C)C)cc1	x	-2	-1	-12	x
Oc1cc(-c2ccncc2)cc2cccnc12	-3	-5	0	67*	12µM*
Cn1cnnc1SCC(=O)Nc1ccccc1	x	-7	-1	-5	x
Cc1cc(=O)n(-c2ccc(O)cc2)[nH]1	12	x	0	15*	-10%
C[C@@H]1CN([C@H](C)CO)S(=O)(=O)c2ccc(C#Cc3ccccn3)cc2O[C@@H]1CN(C)C(=O)C1CC1	x	x	x	51*	-5%[42 µM]
COc1cccc(C#Cc2cnc3c(c2)C(=O)N([C@H](C)CO)C[C@@H](C)[C@H](CN(C)C(=O)C2CC2)O3)c1	x	x	x	-8	x
COc1ccc(C(c2c(NC(=O)c3ccco3)sc(C)c2C)N2CCOCC2)cc1 (stereo not drawn)	5	-6	3	0	x
NC1=NN=C(N2N=C(c3ccccc3)CC2(O)C(F)(F)F)n2ncnc2C1 (stereo not drawn)	-2	-19	-2	54*	-1%
Cc1[nH]c(=O)[nH]c(=O)c1/C=N/NC(=O)[C@H](C)NC(=O)OC(C)(C)C	1	x	0	54*	-4%
COc1ccc(-c2nc(CN3CCC(C(=O)NC4CCCc5ccccc54)CC3)c(C)o2)cc1OC (stereo not drawn)	3	-5	-3	56*	-10%
COc1cc(C2C(C#N)=C(N)Oc3n[nH]c(C)c32)ccc1OC(=O)c1ccccc1 (stereo not drawn)	-1	x	-3	60*	-26%
N/C(=N\OS(=O)(=O)c1ccc(Cl)cc1)c1ccccn1	-6	-20	-3	53*	-18%
Cc1ccc(-c2cnc3c(c2)C(=O)N([C@@H](C)CO)C[C@H](C)[C@H](CN(C)C(=O)Cc2ccccc2)O3)cc1	x	x	x	4	x
Cc1ccccc1/C=C/c1nc2ccccc2c(=O)n1Cc1ccccc1	5	-2	-2	1	x
Cc1ccsc1C(=O)OCC(=O)Nc1nnc(-c2ccccc2)o1	-5	-6	0	57*	64µM*
Cc1[nH]n(-c2ccccc2)c(=O)c1C=Nc1cnc2ccccc2c1	-1	-5	-1	0	x
c1ccc(-c2nnc(-c3ccccn3)nc2NCC2CCCCC2)cc1	x	x	x	x	3.1µM*
SMILES	CAL PDZ FP-1	CaV13 FRET inh	CAL PDZ FP-2	ARNT-TACC3 inh	ARNT Alpha ctr-1	others
NC(=S)N/N=C/c1cccc(O)c1O	0	-5	0	x	x
O=C(O)c1cn[nH]c1-n1cnnn1	x	-3	-1	61*	-9%
O=C(N[C@H]1CC[C@H](CCn2cc(-c3ccccn3)nn2)O[C@@H]1CO)c1ccncc1	x	x	x	65*	48µM*
CC(C)NC(=O)N(C)C[C@H]1Oc2c(NC(=O)Nc3ccc4c(c3)OCO4)cccc2C(=O)N([C@@H](C)CO)C[C@H]1C	x	x	x	-18	x
Cc1noc(C)c1NC(=O)Nc1cccc2c1O[C@@H](CN(C)S(=O)(=O)c1ccc(Cl)cc1)[C@@H](C)CN([C@@H](C)CO)C2=O	x	x	x	0	x
C[C@@H]1CN([C@@H](C)CO)C(=O)c2cc(-c3cccc(C#N)c3)cnc2O[C@@H]1CN(C)Cc1ccc(F)cc1	x	x	x	13	x
O=C(C[C@@H]1CC[C@H]2NC[C@@H](O)COC[C@@H]2O1)NCCc1ccccc1	x	x	x	1	x
Cc1[nH][nH]c(=O)c1C(c1ccc(Br)cc1)c1c(C)[nH][nH]c1=O	-3	-3	0	11*	-2%
COc1cc(/C=N\NC(=O)c2ccc(-c3ccccc3)cc2)cc(Br)c1O	-2	-5	-1	2	x
COc1cccc(Nc2c(Nc3cccc(OC)c3)c(=O)c2=O)c1	-1	-3	0	-5	x
O=C(N[C@H]1CC[C@@H](CCn2cc(-c3ccccn3)nn2)O[C@@H]1CO)c1ccncc1	x	x	x	66*	31µM*
O=C(Cc1ccccc1)Nc1nnc(-c2ccco2)o1	1	7	-1	65*	-19%
COc1cccc(-c2cnc3c(c2)C(=O)N([C@H](C)CO)C[C@H](C)[C@H](CN(C)S(=O)(=O)c2cccs2)O3)c1	x	x	x	7	x
Cc1ccnc(NC(c2ccccc2)c2ccc3cccnc3c2O)c1 (stereo not drawn)	-1	-7	-1	24	x
O=C1NCCCC1C(=O)N/N=C/c1ccc([N+](=O)[O-])cc1 (stereo not drawn)	x	-5	x	x	x
C[C@H](Nc1nc(-c2ccccn2)nnc1-c1ccccc1)C1CCCCC1	x	x	x	x	2.6µM*
CCOC(=O)C1=C(C)NC(=O)NC1c1cn(-c2ccccc2)nc1-c1cccs1 (stereo not drawn)	4	-8	-1	1	x

Screening results (PubChem BioAssay)
